ChEMBL document CHEMBL1629579, “Correlating echinocandin MIC and kinetic inhibition of fks1 mutant glucan synthases for Candida albicans: implications for interpretive breakpoints” (Antimicrob Agents Chemother, 2009)
≈ marks a conversion by molar mass, not a printed value. Numbered stars: 1 amine (or outer) side, 2 acyl side, 3 side chain; on linkers, the order of the positions; unused ones are H or OH. Bridge positions count the residues as written; N and C are the ends. Square brackets hold non-standard residues; d marks the D form. Peptide text beside a SMILES is read from it. * marks the point of attachment. pTerphenylCO(4''-OnC5H11) = CCCCCOc1ccc(-c2ccc(-c3ccc(C(=O)*)cc3)cc2)cc1; Orn(4R-OH,5R-OH) = O=C([C@H](C[C@@H](O)[C@@H](O)N[*:3])N[*:1])[*:2]; hTyr(3S-OH,4S-OH) = N[C@H](C(=O)O)[C@H](O)[C@@H](O)c1ccc(O)cc1; Pro(3S-OH,4S-Me) = C[C@H]1CN[C@H](C(=O)O)[C@H]1O; Hyp = O=C(O)[C@@H]1C[C@@H](O)CN1

Key:
[1] = tested on: Candida albicans; experiment: Activity at Candida albicans 90028 1,3-beta-D-glucan synthase subunit FKS1p
In short: (§1)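 Glucan synthase from cells grown at 37°C with vigorous shaking to early stationary phase in YPD. Membrane enzyme enriched by product entrapment. Serial echinocandin dilutions; ANF controls held 1% DMSO. Reaction started by adding enzyme, run 60 min at 25°C in a filtration polymerization assay, stopped on ice. IC50 from a variable-slope sigmoidal fit; means of three repetitions on separate days.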

[2] = Inhibition of Candida albicans 205 1,3-beta-D-glucan synthase subunit FKS1p T1933C mutant
In short: (§2)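 Enzyme is product-entrapped 1,3-β-D-glucan synthase, enriched from membranes of each strain grown at 37°C with shaking in YPD broth to early stationary phase. Filtration polymerization assay uses [3H]UDPG, started by adding enzyme and run 60 min at 25°C. Echinocandins are added as serial dilutions, with 1% DMSO controls for anidulafungin. IC50 is from a variable-slope sigmoidal fit; values are triplicate arithmetic means.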

[3] = tested on: Candida albicans; experiment: Antimicrobial activity against Candida albicans A15-10 harboring FKS1 T1933C mutant gene and FKS1 hotspot1 S645P mutant by M27-A3 method in presence of 50% human serum; assay type: functional
In short: (§3)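 Broth microdilution per CLSI M27-A3 in RPMI 1640, done in triplicate on three separate days. Each strain was tested with and without 50% human serum. C. krusei ATCC 6258 and C. parapsilosis ATCC 22019 served as QC strains. Arithmetic means are reported, and geometric means were used for comparison.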

[4] = tested on: Candida albicans; experiment: Antimicrobial activity against Candida albicans 205 harboring FKS1 T1933C mutant gene and FKS1 hotspot1 S645P mutant gene by M27-A3 method; assay type: functional; in short: as §3
[5] = tested on: Candida albicans; experiment: Antimicrobial activity against Candida albicans 3795 by M27-A3 method in presence of 50% human serum; assay type: functional; in short: as §3
[6] = tested on: Candida albicans; experiment: Antimicrobial activity against Candida albicans 85 harboring FKS1 C1934T mutant gene and FKS1 hotspot1 S645F mutant gene by M27-A3 method in presence of 50% human serum; assay type: functional; in short: as §3
[7] = Inhibition of Candida albicans 3795 1,3-beta-D-glucan synthase subunit FKS1p; in short: as §2
[8] = tested on: Candida albicans; experiment: Activity at Candida albicans 3107 1,3-beta-D-glucan synthase subunit FKS1p; in short: as §1
[9] = Inhibition of Candida albicans 121 1,3-beta-D-glucan synthase subunit FKS1p G4082A mutant; in short: as §2
[10] = tested on: Candida albicans; experiment: Antimicrobial activity against Candida albicans 90 harboring FKS1 G4082R mutant gene and FKS1 hotspot2 R1361R/H mutant gene by M27-A3 method; assay type: functional; in short: as §3
[11] = tested on: Candida albicans; experiment: Activity at Candida albicans 90 1,3-beta-D-glucan synthase subunit FKS1p G4082R mutant
In short: (§4)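 Product-entrapped 1,3-β-D-glucan synthase from cells grown in YPD at 37°C to early stationary phase. Wells held 50 mM HEPES pH 7.5, 10% glycerol, 1.5 mg/ml BSA, 25 mM KF, 1 mM EDTA, 25 μM GTP-γ-S, 1 μg enzyme and [3H]UDPG (0.015–2 mM). Reactions ran 60 min at 25°C. Vmax and Km came from Lineweaver-Burke plots, in triplicate.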

[12] = tested on: Candida albicans; experiment: Antimicrobial activity against Candida albicans 194 harboring FKS1 C1934T/G4082R mutant gene and FKS1 hotspot1 S645F mutant gene and FKS1 hotspot2 R1361R/H mutant gene by M27-A3 method in presence of 50% human serum; assay type: functional; in short: as §3
[13] = tested on: Candida albicans; experiment: Activity at Candida albicans 2762 1,3-beta-D-glucan synthase subunit FKS1p T1922C mutant; in short: as §4
[14] = tested on: Candida albicans; experiment: Antimicrobial activity against Candida albicans 85 harboring FKS1 C1934T mutant gene and FKS1 hotspot1 S645F mutant gene by M27-A3 method; assay type: functional; in short: as §3
[15] = tested on: Candida albicans; experiment: Activity at Candida albicans 177 1,3-beta-D-glucan synthase subunit FKS1p T1922C mutant; in short: as §4
[16] = tested on: Candida albicans; experiment: Antimicrobial activity against Candida albicans 89 harboring FKS1 C1934A mutant gene and FKS1 hotspot1 S645Y mutant gene by M27-A3 method; assay type: functional; in short: as §3
[17] = tested on: Candida albicans; experiment: Antimicrobial activity against Candida albicans 121 harboring FKS1 G4082A mutant gene and FKS1 hotspot2 R1361H mutant gene by M27-A3 method in presence of 50% human serum; assay type: functional; in short: as §3
[18] = tested on: Candida albicans; experiment: Antimicrobial activity against Candida albicans 122 harboring FKS1 C1946A mutant gene and FKS1 hotspot1 P649H mutant gene by M27-A3 method in presence of 50% human serum; assay type: functional; in short: as §3
[19] = Inhibition of Candida albicans 1002 1,3-beta-D-glucan synthase subunit FKS1p
In short: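 Product-entrapped glucan synthase from YPD-grown cells (37°C, early stationary phase) in a filtration polymerization assay with [3H]UDPG. Echinocandin serial dilutions were added, with 1% DMSO in controls for anidulafungin. Reactions were started with enzyme, run 60 min at 25°C and stopped on ice. IC50 came from a variable-slope sigmoidal fit, in triplicate.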

[20] = tested on: Candida albicans; experiment: Antimicrobial activity against Candida albicans 3107 by M27-A3 method in presence of 50% human serum; assay type: functional; in short: as §3
[21] = tested on: Candida albicans; experiment: Antimicrobial activity against Candida albicans 121 harboring FKS1 G4082A mutant gene and FKS1 hotspot2 R1361H mutant gene by M27-A3 method; assay type: functional; in short: as §3
[22] = tested on: Candida albicans; experiment: Antimicrobial activity against Candida albicans 5415 harboring FKS1 T1933C mutant gene and FKS1 hotspot1 S645P mutant gene by M27-A3 method in presence of 50% human serum; assay type: functional; in short: as §3
[23] = tested on: Candida albicans; experiment: Antimicrobial activity against Candida albicans 90 harboring FKS1 G4082R mutant gene and FKS1 hotspot2 R1361R/H mutant gene by M27-A3 method in presence of 50% human serum; assay type: functional; in short: as §3
[24] = tested on: Candida albicans; experiment: Antimicrobial activity against Candida albicans A15-10 harboring FKS1 T1933C mutant gene and FKS1 hotspot1 S645P mutant gene by M27-A3 method; assay type: functional; in short: as §3
[25] = tested on: Candida albicans; experiment: Activity at Candida albicans 205 1,3-beta-D-glucan synthase subunit FKS1p T1933C mutant; in short: as §4
[26] = Inhibition of Candida albicans 177 1,3-beta-D-glucan synthase subunit FKS1p T1922C mutant; in short: as §2
[27] = tested on: Candida albicans; experiment: Activity at Candida albicans 1002 1,3-beta-D-glucan synthase subunit FKS1p; in short: as §1
[28] = Inhibition of Candida albicans 5415 1,3-beta-D-glucan synthase subunit FKS1p T1933C mutant; in short: as §2
[29] = Inhibition of Candida albicans A15-10 1,3-beta-D-glucan synthase subunit FKS1p T1933C mutant; in short: as §2
[30] = Inhibition of Candida albicans 89 1,3-beta-D-glucan synthase subunit FKS1p C1934A mutant; in short: as §2
[31] = tested on: Candida albicans; experiment: Activity at Candida albicans 149 1,3-beta-D-glucan synthase subunit FKS1p G1942T mutant; in short: as §4

CCCCCOc1ccc(-c2ccc(-c3ccc(C(=O)N[C@H]4C[C@@H](O)[C@@H](O)NC(=O)[C@@H]5[C@@H](O)[C@@H](C)CN5C(=O)[C@H]([C@@H](C)O)NC(=O)[C@H]([C@H](O)[C@@H](O)c5ccc(O)cc5)NC(=O)[C@@H]5C[C@@H](O)CN5C(=O)[C@H]([C@@H](C)O)NC4=O)cc3)cc2)cc1 [ANIDULAFUNGIN] ({pTerphenylCO(4''-OnC5H11)}-[Orn(4R-OH,5R-OH)]T[Hyp][hTyr(3S-OH,4S-OH)]T[Pro(3S-OH,4S-Me)]; lactam 1-C) gave a Km [1] of 67 µM, a Vmax [1] of 4.71 nmol/min and an IC50 [2] of 989 ng/mL (≈ 0.867 µM). It also gave a Ki [2] of 3223.1 ng/mL (≈ 2.83 µM), an MIC [3] of 8 µg/mL and an MIC [4] of 1.33 µg/mL (≈ 1.17 µM). The MIC [5] was 0.44 µg/mL, the MIC [6] was 8 µg/mL and the IC50 [7] was 6.76 ng/mL (≈ 0.00593 µM). For the same compound, the Ki [7] was 16.7 ng/mL (≈ 0.0146 µM), the Km [8] was 102 µM and the Vmax [8] was 6.04 nmol/min. For the same compound, the IC50 [9] was 75.99 ng/mL (≈ 0.0666 µM), the Ki [9] was 84.57 ng/mL (≈ 0.0742 µM) and the MIC [10] was 0.25 µg/mL (≈ 0.219 µM). It also gave a Km [11] of 31 µM, a Vmax [11] of 2.36 nmol/min and an MIC [12] of 8 µg/mL. It also gave a Km [13] of 108 µM, a Vmax [13] of 3.57 nmol/min and an MIC [14] of 2 µg/mL (≈ 1.75 µM). For the same compound, the Km [15] was 50 µM, the Vmax [15] was 4.4 nmol/min and the MIC [16] was 2 µg/mL (≈ 1.75 µM). It also gave an MIC [17] of 8 µg/mL, an MIC [18] of 8 µg/mL and an IC50 [19] of 7.96 ng/mL (≈ 0.00698 µM). It also gave a Ki [19] of 2.39 ng/mL (≈ 0.0021 µM), an MIC [20] of 0.25 µg/mL and an MIC [21] of 0.25 µg/mL (≈ 0.219 µM). It also gave an MIC [22] of 8 µg/mL, an MIC [23] of 4 µg/mL and an MIC [24] of 4 µg/mL (≈ 3.51 µM). For the same compound, the Km [25] was 116 µM, the Vmax [25] was 5.54 nmol/min and the IC50 [26] was 2622 ng/mL (≈ 2.3 µM). The Ki [26] was 4342.33 ng/mL (≈ 3.81 µM), the Km [27] was 122 µM and the Vmax [27] was 5.8 nmol/min. It also gave an IC50 [28] of 1152 ng/mL (≈ 1.01 µM), a Ki [28] of 4154.11 ng/mL (≈ 3.64 µM) and an IC50 [29] of 901 ng/mL (≈ 0.79 µM). It also gave a Ki [29] of 2563.7 ng/mL (≈ 2.25 µM), an IC50 [30] of 2739 ng/mL (≈ 2.4 µM) and a Ki [30] of 1163.37 ng/mL (≈ 1.02 µM). For the same compound, the Km [31] was 32 µM and the Vmax [31] was 1.22 nmol/min.
